pIC50: −log10 of the molar value. Activity calls are given as the source filed them. The calls are words filed in the database; no cut-off is given here.

Two compounds from ChEMBL document CHEMBL2169836 (J Med Chem, 2012) can be followed below.

One series concerns Caco-2. The series can be described thus: Efflux ratio of permeability from […] side in human Caco2 cells at 10 uM up to 150 mins. In kind it is ADME, cell-based. Conditions: caco-2, 2.5 h. On the technique in general: Caco-2 cells form a polarised layer with tight junctions and transporters.
Series [1] can be described thus: Volume of distribution at steady state in jugular and femoral vein precannulated Sprague-Dawley rat at 1 mg/kg, iv by LC/MS/MS analysis. Conditions: in vivo, read-out: Vdss. The class given is ADME, organism-based. Set-up: dose 1 mg/kg, route intravenous.
In another series the test system is Rattus norvegicus. The series can be described thus: Clearance in jugular and femoral vein precannulated Sprague-Dawley rat at 1 mg/kg, iv by LC/MS/MS analysis relative to hepatic blood flow. In kind it is ADME, organism-based, Liver. Set-up: dose 1 mg/kg, route intravenous. Conditions: in vivo.
The target in series [2] is Sodium/hydrogen exchanger 1 (Homo sapiens, UniProt P19634). The series can be described thus: Inhibition of NHE1 in human HT-29 cells assessed as intracellular pH change after 30 mins. The class given is cell-based.
Series [3] in a line: Mean resident time in jugular and femoral vein precannulated Sprague-Dawley rat at 1 mg/kg, iv by LC/MS/MS analysis. In kind it is ADME, organism-based. Set-up: dose 1 mg/kg, route intravenous. Conditions: in vivo.
Series [4] can be described thus: Oral bioavailability in jugular and femoral vein precannulated Sprague-Dawley rat plasma at 5 mg/kg by LC/MS/MS analysis. In kind it is ADME, organism-based.
The target of series [5] is T1, Cytochrome P450 3A4 (Homo sapiens, UniProt P08684). The series can be described thus: Activation of CYP3A4 expressed in DPX cells co-transfected with human PXR at 0.1 to 10 uM. In kind it is ADME, cell-based.
Series [6] concerns Heart. As to the kind of experiment: Inhibition of ischemia reperfusion injury-induced decrease in left ventricular developed pressure in Langendorff isolated perfused Sprague-Dawley rat heart at 10 nM after 30 mins. Set-up: scale not given: the % may be the effect or the level left. The class given is functional. The essentials:
(§1)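 In the isolated perfused rat heart ischemia-reperfusion model, compound was present in the perfusate. Recovery of left ventricular developed pressure was expressed as % of baseline pressure, 30 min postreperfusion, against vehicle control. Left ventricular end diastolic pressure was also monitored.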

Series [7] concerns Salmonella typhimurium. As to the kind of experiment: Genotoxicity in Salmonella typhimurium TA100 up to 5000 ug/plate by Ames test in the absence of S9 fraction. In kind it is toxicity, organism-based. The following applies: salmonella enterica subsp. enterica serovar typhimurium. (The Ames test uses bacterial strains that need an amino acid and regain growth without it when mutated back.)

The subject of series [8] is Salmonella typhimurium. The series can be described thus: Genotoxicity in Salmonella typhimurium TA1537 up to 5000 ug/plate by Ames test in the presence of S9 fraction. The following applies: salmonella enterica subsp. enterica serovar typhimurium. In kind it is toxicity, organism-based.
Series [9] has as its target Voltage-gated inwardly rectifying potassium channel KCNH2 (Homo sapiens, UniProt Q12809). The series can be described thus: Inhibition of human ERG expressed in HEK 293 cells by PatchXpress assay. In kind it is cell-based, HEK293.
The nature of series [10]: Metabolic stability in rat liver microsomes at 1 uM up to 60 mins by LC/MS/MS analysis relative to hepatic blood flow. Conditions: read-out: Stability. The class given is ADME, Microsome. In general terms: Microsomes from liver hold many membrane-bound enzymes, among them those of drug oxidation.
Series [11] can be described thus: Volume of distribution at steady state in overnight fasted Beagle dog at 1 mg/kg, iv. In kind it is ADME, organism-based, Canis lupus familiaris. Set-up: dose 1 mg/kg, route intravenous. Conditions: in vivo, read-out: Vdss.
Series [12] has as its system Salmonella typhimurium. The series can be described thus: Genotoxicity in Salmonella typhimurium TA1537 up to 5000 ug/plate by Ames test in the absence of S9 fraction. Conditions: salmonella enterica subsp. enterica serovar typhimurium. The class given is toxicity, organism-based.
The test system of series [13] is Heart. The series can be described thus: Inhibition of ischemia reperfusion injury-induced decrease in left ventricular developed pressure in Langendorff isolated perfused Sprague-Dawley rat heart at 100 nM after 30 mins. The class given is functional. Set-up: scale not given: the % may be the effect or the level left. In outline:
as §1

In series [14] the target is T1, Cytochrome P450 3A4. The series can be described thus: Inhibition of CYP3A4 in human liver microsomes using 7-benzyloxy-4-(trifluoromethyl)-coumarin as substrate after 30 mins by LC/MS/MS analysis. In kind it is ADME, Microsome.
The next series deals with U-937. The series can be described thus: Induction of phopspholipidosis in human U937 cells up to 50 uM after 24 hrs by Nile red flow cytometry assay. The class given is cell-based. The following applies: u-937, 24 h.
In series [15] the test system is Salmonella typhimurium. The series can be described thus: Genotoxicity in Salmonella typhimurium TA1535 up to 5000 ug/plate by Ames test in the presence of S9 fraction. In kind it is toxicity, organism-based. Conditions: salmonella enterica subsp. enterica serovar typhimurium.
Series [16] relates to Escherichia coli. The series can be described thus: Genotoxicity in Escherichia coli WP2 expressing uvrA up to 5000 ug/plate by Ames test in absence of S9 fraction. The class given is toxicity, organism-based.
Series [17] addresses T2, Sodium/hydrogen exchanger 3 (Homo sapiens) (UniProt P48764).
T2 sequence (whole entry): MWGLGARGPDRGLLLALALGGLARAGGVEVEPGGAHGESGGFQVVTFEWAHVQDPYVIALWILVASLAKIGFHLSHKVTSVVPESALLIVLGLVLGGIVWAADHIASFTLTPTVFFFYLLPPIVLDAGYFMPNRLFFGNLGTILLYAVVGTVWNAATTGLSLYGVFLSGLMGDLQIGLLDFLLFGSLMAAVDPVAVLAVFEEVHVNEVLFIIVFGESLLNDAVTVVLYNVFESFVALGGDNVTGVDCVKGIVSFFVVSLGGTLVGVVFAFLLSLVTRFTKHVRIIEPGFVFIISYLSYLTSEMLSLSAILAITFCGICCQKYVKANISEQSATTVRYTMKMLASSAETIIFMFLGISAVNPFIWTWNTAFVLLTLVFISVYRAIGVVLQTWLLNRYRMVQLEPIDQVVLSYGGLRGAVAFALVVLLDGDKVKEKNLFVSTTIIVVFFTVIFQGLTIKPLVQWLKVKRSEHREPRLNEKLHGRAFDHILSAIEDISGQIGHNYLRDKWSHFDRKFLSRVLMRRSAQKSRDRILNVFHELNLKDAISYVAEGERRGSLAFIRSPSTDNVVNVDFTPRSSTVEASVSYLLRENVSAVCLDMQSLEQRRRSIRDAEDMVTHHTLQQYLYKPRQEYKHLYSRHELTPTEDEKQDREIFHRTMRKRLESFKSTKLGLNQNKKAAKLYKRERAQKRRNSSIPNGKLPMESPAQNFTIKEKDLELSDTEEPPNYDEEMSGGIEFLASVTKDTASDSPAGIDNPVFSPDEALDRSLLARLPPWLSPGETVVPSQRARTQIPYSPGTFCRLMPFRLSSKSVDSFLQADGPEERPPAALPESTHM
As to the kind of experiment: Inhibition of NHE3 transfected in Chinese hamster PS120 assessed as intracellular pH change up to 16 uM. In kind it is cell-based.

Series [18] can be described thus: Mean resident time in overnight fasted Beagle dog at 1 mg/kg, iv. The following applies: in vivo. The class given is ADME, organism-based, Canis lupus familiaris. Further details: dose 1 mg/kg, route intravenous.
Another series concerns the target Cytochrome P450 2D6 (Homo sapiens, UniProt P10635). The series can be described thus: Inhibition of CYP2D6 in human liver microsomes using 3-[2-(N,N-diethyl-N-methylamino)ethyl]-7- methoxy-4-methylcoumarin as substrate after 45 mins by LC/MS/MS analysis. In kind it is ADME, Microsome.
The subject of a further series is Canis familiaris. The series can be described thus: Clearance in overnight fasted Beagle dog at 1 mg/kg, iv relative to hepatic blood flow. The class given is ADME, organism-based, Canis lupus familiaris, Liver. Further details: dose 1 mg/kg, route intravenous. Conditions: in vivo.
Series [19] has as its system Salmonella typhimurium. As to the kind of experiment: Genotoxicity in Salmonella typhimurium TA1535 up to 5000 ug/plate by Ames test in the absence of S9 fraction. The class given is toxicity, organism-based. Conditions: salmonella enterica subsp. enterica serovar typhimurium.
Another series relates to HeLa. As to the kind of experiment: Cytotoxicity against human HeLa cells up to 100 uM after 24 hrs. In kind it is cell-based.
The target in a further series is Cytochrome P450 2C9 (Homo sapiens, UniProt P11712). The series can be described thus: Inhibition of CYP2C9 in human liver microsomes using 7-methoxy-4-(trifluoromethyl)-coumarin as substrate after 45 mins by LC/MS/MS analysis. In kind it is ADME, Microsome.
Series [20] can be described thus: Oral bioavailability in overnight fasted Beagle dog at 5 mg/kg. The class given is ADME, organism-based, Canis lupus familiaris. The following applies: in vivo.
For a further series, the target named is Cytochrome P450 2C19 (Homo sapiens, UniProt P33261). As to the kind of experiment: Inhibition of CYP2C19 in human liver microsomes using 7-ethoxy-3-cyanocoumarin as substrate after 45 mins by LC/MS/MS analysis. In kind it is ADME, Microsome.
Series [21] deals with Salmonella typhimurium. The series can be described thus: Genotoxicity in Salmonella typhimurium TA98 up to 5000 ug/plate by Ames test in the presence of S9 fraction. The following applies: salmonella enterica subsp. enterica serovar typhimurium. The class given is toxicity, organism-based.
Series [22] deals with Escherichia coli. The series can be described thus: Genotoxicity in Escherichia coli WP2 expressing uvrA up to 5000 ug/plate by Ames test in presence of S9 fraction. The class given is toxicity, organism-based.
Series [23] has as its system Salmonella typhimurium. The series can be described thus: Genotoxicity in Salmonella typhimurium TA98 up to 5000 ug/plate by Ames test in the absence of S9 fraction. In kind it is toxicity, organism-based. Conditions: salmonella enterica subsp. enterica serovar typhimurium.
Series [24] in a line: Metabolic stability in human liver microsomes at 1 uM up to 60 mins by LC/MS/MS analysis relative to hepatic blood flow. The class given is ADME, Microsome. Conditions: read-out: Stability.
For series [25], the system named is Salmonella typhimurium. The series can be described thus: Genotoxicity in Salmonella typhimurium TA100 up to 5000 ug/plate by Ames test in the presence of S9 fraction. The class given is toxicity, organism-based. Conditions: salmonella enterica subsp. enterica serovar typhimurium.
A short description of series [26]: Permeability of the compound by PAMPA. The class given is ADME. Conditions: read-out: permeability. In outline: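 Donor buffers were set to pH 5.0, 6.2 and 7.4 with NaOH, and ASB7.4 buffer was used as acceptor. Filters (0.45 pore, 125 μm thick) were lipid-coated. A 10 mM DMSO stock was diluted to 41.7 μM in donor buffer. The sandwich was incubated 4 h without stirring. Reference, donor and acceptor concentrations were read in duplicate by UV plate reader, and ratings were assigned from permeation velocity.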

Chain of Sodium/hydrogen exchanger 1 (P19634 whole entry): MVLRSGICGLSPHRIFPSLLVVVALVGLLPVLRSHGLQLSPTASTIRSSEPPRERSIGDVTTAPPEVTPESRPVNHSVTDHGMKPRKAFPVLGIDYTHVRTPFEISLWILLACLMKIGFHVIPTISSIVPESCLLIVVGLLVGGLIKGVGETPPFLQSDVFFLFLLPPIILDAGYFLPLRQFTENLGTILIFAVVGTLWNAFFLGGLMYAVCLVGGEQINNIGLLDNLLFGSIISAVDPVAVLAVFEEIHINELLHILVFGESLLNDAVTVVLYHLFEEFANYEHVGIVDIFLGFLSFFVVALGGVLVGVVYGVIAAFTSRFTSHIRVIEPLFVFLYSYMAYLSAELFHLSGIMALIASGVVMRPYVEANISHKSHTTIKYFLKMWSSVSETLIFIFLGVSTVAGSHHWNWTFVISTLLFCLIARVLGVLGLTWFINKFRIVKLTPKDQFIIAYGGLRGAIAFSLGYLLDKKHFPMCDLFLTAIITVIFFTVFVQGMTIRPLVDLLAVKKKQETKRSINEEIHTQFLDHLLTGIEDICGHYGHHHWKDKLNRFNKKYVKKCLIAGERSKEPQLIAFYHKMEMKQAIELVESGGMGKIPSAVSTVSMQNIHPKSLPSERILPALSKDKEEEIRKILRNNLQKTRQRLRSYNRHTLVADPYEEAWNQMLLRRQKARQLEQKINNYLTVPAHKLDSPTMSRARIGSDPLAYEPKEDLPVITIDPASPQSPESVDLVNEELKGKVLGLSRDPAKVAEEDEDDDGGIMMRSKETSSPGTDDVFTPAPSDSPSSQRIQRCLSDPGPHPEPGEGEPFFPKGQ
T1 sequence (P08684 whole entry, the tested form may be a part): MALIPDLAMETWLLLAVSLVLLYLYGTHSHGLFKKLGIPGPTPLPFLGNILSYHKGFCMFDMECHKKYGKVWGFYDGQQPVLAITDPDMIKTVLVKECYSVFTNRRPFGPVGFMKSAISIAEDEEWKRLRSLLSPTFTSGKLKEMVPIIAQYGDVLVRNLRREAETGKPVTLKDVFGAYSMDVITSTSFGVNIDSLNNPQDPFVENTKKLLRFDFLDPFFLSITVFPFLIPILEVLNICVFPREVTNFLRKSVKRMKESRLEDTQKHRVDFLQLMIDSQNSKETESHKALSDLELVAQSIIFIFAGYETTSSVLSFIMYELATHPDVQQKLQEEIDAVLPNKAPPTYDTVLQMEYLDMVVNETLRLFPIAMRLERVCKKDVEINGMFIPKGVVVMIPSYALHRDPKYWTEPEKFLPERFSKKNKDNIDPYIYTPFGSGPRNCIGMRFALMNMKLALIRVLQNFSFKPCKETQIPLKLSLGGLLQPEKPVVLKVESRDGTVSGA
Chain of Cytochrome P450 2C9 (P11712 whole entry): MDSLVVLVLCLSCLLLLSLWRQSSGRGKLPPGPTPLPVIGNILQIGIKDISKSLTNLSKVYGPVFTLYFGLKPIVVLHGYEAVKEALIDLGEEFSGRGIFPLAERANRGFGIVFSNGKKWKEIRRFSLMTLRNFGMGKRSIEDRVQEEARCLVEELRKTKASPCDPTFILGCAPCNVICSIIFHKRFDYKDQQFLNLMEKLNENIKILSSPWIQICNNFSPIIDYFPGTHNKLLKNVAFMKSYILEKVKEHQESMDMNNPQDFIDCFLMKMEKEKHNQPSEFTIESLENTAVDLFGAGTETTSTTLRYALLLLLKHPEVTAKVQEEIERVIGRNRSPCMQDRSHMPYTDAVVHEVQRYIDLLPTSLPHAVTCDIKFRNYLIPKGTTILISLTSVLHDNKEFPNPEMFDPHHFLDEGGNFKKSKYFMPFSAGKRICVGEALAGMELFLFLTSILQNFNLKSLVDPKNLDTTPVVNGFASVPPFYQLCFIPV
Chain of Cytochrome P450 2C19 (P33261 whole entry): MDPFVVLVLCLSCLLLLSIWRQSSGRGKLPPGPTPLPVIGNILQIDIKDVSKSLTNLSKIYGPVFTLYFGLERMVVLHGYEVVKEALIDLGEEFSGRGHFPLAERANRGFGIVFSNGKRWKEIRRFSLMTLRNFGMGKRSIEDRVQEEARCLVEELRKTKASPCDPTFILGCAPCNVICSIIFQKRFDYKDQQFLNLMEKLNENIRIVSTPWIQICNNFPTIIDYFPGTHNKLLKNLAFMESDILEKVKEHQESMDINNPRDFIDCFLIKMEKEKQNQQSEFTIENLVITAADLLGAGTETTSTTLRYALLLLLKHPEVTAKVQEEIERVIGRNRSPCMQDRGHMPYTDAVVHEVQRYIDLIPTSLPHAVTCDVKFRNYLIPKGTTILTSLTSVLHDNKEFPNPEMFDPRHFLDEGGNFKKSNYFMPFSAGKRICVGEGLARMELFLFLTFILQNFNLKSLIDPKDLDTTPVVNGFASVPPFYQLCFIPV
Chain of Cytochrome P450 2D6 (P10635 whole entry): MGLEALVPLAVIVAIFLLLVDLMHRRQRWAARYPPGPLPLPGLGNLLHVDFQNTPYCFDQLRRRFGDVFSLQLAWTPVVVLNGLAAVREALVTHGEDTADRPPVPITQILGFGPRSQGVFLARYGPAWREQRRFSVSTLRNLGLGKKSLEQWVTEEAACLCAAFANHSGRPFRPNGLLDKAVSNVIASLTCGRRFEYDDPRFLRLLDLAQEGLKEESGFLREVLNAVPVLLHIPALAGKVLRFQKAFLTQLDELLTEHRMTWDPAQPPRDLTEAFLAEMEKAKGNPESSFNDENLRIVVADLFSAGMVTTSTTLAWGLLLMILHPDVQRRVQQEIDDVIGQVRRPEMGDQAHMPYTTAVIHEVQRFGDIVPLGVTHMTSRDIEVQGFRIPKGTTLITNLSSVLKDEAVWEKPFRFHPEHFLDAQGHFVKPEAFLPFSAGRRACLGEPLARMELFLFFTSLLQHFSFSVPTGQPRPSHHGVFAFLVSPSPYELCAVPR
Chain of Voltage-gated inwardly rectifying potassium channel KCNH2 (Q12809 whole entry): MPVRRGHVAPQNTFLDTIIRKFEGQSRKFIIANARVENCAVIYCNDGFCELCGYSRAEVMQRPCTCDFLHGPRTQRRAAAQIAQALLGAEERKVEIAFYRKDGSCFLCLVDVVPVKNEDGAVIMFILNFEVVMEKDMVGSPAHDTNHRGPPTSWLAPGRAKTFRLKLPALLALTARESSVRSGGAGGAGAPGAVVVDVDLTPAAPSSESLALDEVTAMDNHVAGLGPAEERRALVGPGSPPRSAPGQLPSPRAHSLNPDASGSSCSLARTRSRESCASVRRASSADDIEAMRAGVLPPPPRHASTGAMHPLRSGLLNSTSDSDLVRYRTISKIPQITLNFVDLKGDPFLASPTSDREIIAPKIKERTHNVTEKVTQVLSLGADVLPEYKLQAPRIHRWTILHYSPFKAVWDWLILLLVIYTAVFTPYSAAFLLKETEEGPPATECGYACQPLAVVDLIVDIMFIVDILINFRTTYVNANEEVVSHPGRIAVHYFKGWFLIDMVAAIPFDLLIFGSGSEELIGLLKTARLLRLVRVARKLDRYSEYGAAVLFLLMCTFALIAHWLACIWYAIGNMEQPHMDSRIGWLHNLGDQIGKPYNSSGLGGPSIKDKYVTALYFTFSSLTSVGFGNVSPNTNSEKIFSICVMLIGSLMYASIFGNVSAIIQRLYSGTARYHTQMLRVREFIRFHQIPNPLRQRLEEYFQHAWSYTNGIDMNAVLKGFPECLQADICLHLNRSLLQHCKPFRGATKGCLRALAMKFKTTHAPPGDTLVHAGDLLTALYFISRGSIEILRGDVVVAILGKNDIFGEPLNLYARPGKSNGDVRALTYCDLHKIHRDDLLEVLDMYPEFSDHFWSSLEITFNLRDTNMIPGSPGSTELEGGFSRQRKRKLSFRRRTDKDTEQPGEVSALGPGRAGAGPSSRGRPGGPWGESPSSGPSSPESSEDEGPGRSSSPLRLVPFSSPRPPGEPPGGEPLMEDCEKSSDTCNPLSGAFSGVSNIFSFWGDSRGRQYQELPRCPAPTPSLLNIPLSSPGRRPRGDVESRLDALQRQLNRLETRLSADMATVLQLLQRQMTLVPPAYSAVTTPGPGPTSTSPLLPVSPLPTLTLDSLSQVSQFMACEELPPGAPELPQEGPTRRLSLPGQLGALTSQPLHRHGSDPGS

As usually defined, the pIC50 is the negative decadic logarithm of the IC50, by convention in mol/L. The term MRT denotes the average time that molecules of a dose stay in the body. Usually bioavailability stands for dose-corrected exposure relative to a reference, in per cent. `CCC(=O)N1CCC(c2cc(C)c(C(=O)NC(=N)N)cc2S(C)(=O)=O)CC1`: in the series on Caco-2, the Ratio worked out at 14. For the same compound, in [1], the Vd was 0.95 L/kg. Besides, in the series with Rattus norvegicus, the CL was determined as 54%. Besides, the pIC50 in [2] was 7.82. The compound also registered an MRT in series [3] of 0.3 h. This compound also had a bioavailability in series [4] of 1%.

With `CC(=O)N1CCC(c2ccc(C(=O)NC(=N)N)cc2C(F)(F)F)CC1` [BI 9627], the Activity entry at Cytochrome P450 3A4 [5] is given as “Not Active”; in the series on Heart [6], 36%; in the series with Salmonella typhimurium [7] it was “Non-toxic”; with Salmonella typhimurium [8], “Non-toxic”; in the series on Salmonella typhimurium [12], “Non-toxic”; in the series with Heart [13], 100%. Further, the Activity entry in the series on U-937, in the series on Salmonella typhimurium [15], in the series with Escherichia coli [16], in the series with Salmonella typhimurium [19], in the series on HeLa and in the series with Salmonella typhimurium [21] was “Non-toxic” each time. Further, the Activity entry with Escherichia coli [22], in the series on Salmonella typhimurium [23] and in the series with Salmonella typhimurium [25] was “Non-toxic” each time. Also, the pIC50 in [9] is less than 4.52; at Cytochrome P450 3A4 [14] it was less than 4.52; in series [2], 8.22; against Cytochrome P450 2D6, less than 4.52; against Cytochrome P450 2C9, less than 4.52; against Cytochrome P450 2C19, less than 4.52. Moreover, the results for the hepatic extraction ratio at 1 h, 1 µM in series [10] and in series [24] were 0.11 and less than 0.11, respectively. Further, the Vd in [11] came to 1.4 L/kg; in [1], 0.76 L/kg. Also, the CL in the series with Rattus norvegicus was 5.7%; in the series with Canis familiaris, 13%. Further, in series [17], the inhibition entry is “inactive”. Also, the MRT in [18] worked out at 6.2 h; in series [3], 3.2 h. Also, the bioavailability in series [20] was 33%; in series [4], 73%. In [26], the Papp is no less than 2 ×10⁻⁶ cm/s.
